An excerpt weighted towards active compounds, which were near 3.8% of everything screened.
HSF1 activator = increases HSF-1 driven luciferase reporter signal; NIH3T3-HGL HSF-1 luciferase reporter, MG132, 8 h; 100% = twice DMSO control signal; activation, % at 9 µM; 1.7% of 300,000 active;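 active means mean replicate activation of at least 50% with a set share of replicates each reaching 50%; inconclusive means only one of those two conditions met; inactive means mean below 50% and too few replicates reaching it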;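 further: 0% = median of the neutral control wells and 100% = twice that signal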
Hep lipid drop = modulators of hepatic lipid droplet formation; AML12 mouse hepatocytes, oleate lipid droplets, BODIPY imaging; inhibition, % at 6.5 µM; 0.4% of 240,000 active; AID 1656;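 active means lipid droplet intensity inhibited by at least 50%, with more than 500 cells counted; inconclusive means wells with under 300 cells, treated as cytotoxic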
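Assay system: AML12 mouse liver cells | Compound: 6.5 µM single-point dosing | Schedule: Overnight exposure | Technique: Fluorescence imaging, 20x objective, two fields per well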
HSP90 refold inh = inhibitors of HSP90 luciferase refolding in rabbit reticulocyte lysate | inhibition, % at 5.6 µM | 0.91% of 290,000 active | luciferase refolding luminescence, 3 h;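 active means inhibition above the screen-wide mean plus 3 SD, computed separately per campaign, cut at about 16% in these data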;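 further: 0% = DMSO wells and 100% = 60 µM geldanamycin wells; inhibitors lower the luminescence because luciferase stays unfolded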
HCV NS3 hel inh = HCV NS3 helicase inhibition; NS3 helicase DNA unwinding, Cy5 molecular beacon fluorescence; inhibition, % at 10.9 µM; 0.56% of 290,000 active;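 active means inhibition above the mean of all tested compounds plus 3 SD, set per campaign, cut at about 35% in these data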;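 further: 0% = DMSO wells and 100% = thioflavine S control wells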
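System: HCV NS3 helicase fragment; control set: DMSO and thioflavine S; technique: Cy5 fluorescence at 0 and 60 min, beacon hairpin quenching; reagent: beacon DNA duplex substrate plus ATP; replicates: singlicate; schedule: 1 h reaction at 25 °C, ATP-initiated; medium: MOPS buffer pH 6.5 with MgCl2, DTT, Tween20, BSA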
HSF1 inhib = HSF1 inhibition; 0.77% of 300,000 active; AID 2098; NIH3T3-HGL HSE-luciferase, MG132-induced, luminescence 8 h; hits give low values; activity change, negative = inhibition, % at 7.5 µM (by protocol);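 active means more than half of replicate wells show activity change below -50%, luminescence cut by over half; inconclusive means some wells, but at most half, below -50%; inactive means no replicate well below -50%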;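 further: luciferase reports HSF-1 transcriptional activity via heat shock element; 0% = median of DMSO wells and -100% = zero luminescence signal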
HSP90 inh confirm = HSP90 inhibition, confirmation assay; shares compounds with HSP90 refold inh; rabbit reticulocyte lysate, luciferase refolding luminescence, 3 h; inhibition, % at 5.9 µM; 64% of 2,300 active; in the data active means inhibition above about 18%;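 further: 0% = vehicle wells and 100% = reference inhibitor wells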
FLuc counter = blocks native firefly luciferase in HSP90 counter-screen; shares compounds with HSP90 refold inh; AID 1847; 48% of 2,300 active; inhibition, % at 5.9 µM; purified native firefly luciferase, luminescence;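 active means inhibition above the mean inhibition of all tested sample wells plus 3 SD, cut at about 10% in these data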;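 further: 0% = DMSO with luciferase and 100% = wells lacking luciferase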
Target sequence (P08659 whole entry, looked up): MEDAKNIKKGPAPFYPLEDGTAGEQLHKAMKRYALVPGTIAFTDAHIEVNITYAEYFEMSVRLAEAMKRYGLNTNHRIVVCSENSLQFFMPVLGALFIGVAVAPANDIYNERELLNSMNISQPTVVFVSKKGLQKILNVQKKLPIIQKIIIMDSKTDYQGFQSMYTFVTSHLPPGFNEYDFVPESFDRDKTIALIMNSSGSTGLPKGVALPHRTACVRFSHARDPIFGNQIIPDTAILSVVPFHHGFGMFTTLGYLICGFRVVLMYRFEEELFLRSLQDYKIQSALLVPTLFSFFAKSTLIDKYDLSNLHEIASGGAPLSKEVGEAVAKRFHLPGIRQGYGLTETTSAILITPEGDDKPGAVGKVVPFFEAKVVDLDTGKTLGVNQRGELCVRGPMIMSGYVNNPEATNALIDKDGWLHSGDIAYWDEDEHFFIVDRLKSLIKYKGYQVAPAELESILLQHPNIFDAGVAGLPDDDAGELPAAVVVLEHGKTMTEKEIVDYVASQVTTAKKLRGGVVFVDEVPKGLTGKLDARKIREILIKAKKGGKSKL
* = called active by the depositor; ? = inconclusive; nt = not tested or not shown.

SMILES	HSF1 activator	Hep lipid drop	HSP90 refold inh	HCV NS3 hel inh	HSF1 inhib	HSP90 inh confirm	FLuc counter
N=C1c2ccccc2CN1NC(=O)COc1ccc(Cl)cc1	7	10	-2	4	4	nt	nt
Cc1ccc(N2Cc3ccccc3C2=O)cc1	24	2	31*	-2	18	37*	28*
COc1ccc(/C=C/C(=O)OC2CCCCC2CN(C)C)cc1 (centres undefined)	-19	-2	21*	13	-19	1	-4
COC(=O)Cn1c(=O)c2c(nc3n2CC(C)CN3Cc2ccccc2)n(C)c1=O (centres undefined)	3	-3	-3	1	0	nt	nt
NC(=O)NC(=O)C(Nc1ccc(N2CCCCC2)cc1)c1ccccc1 (centres undefined)	-17	7	23*	13	-3	10	6
Cc1ccc(C(=O)Nc2ccc3c(c2)OCCO3)c(Cl)c1	0	0	59*	1	-7	75*	68*
CCOc1ccccc1NC(=O)CN(c1ccc(Cl)cc1)S(C)(=O)=O	3	-17	-3	3	1	nt	nt
O=C(CN1C(=O)CC(c2ccccc2)=Nc2ccccc21)NCc1ccccc1	9	30	2	12	-3	nt	nt
O=C(O)CCCCCn1c(SCC(=O)N2CCCC2)nc2ccsc2c1=O	-1	nt	64*	2	2	5	-4
Cc1ccc(CC(=O)N/N=C/c2ccc3c(c2)OCO3)cc1	-11	-7	20*	2	3	-5	-14
N#C/C(=C\c1ccc(OCc2ccc(F)cc2)cc1)C(=O)Nc1cccc(C(=O)O)c1	26	-14	-1	10	35	nt	nt
COc1ccc(-n2ncc3c(N4CCCCC4)ncnc32)cc1	-84	-3	67*	-7	-81*	90*	86*
Cc1nn(C(C)(C)C)c(C)c1/C=N/OC(=O)Nc1ccc(Cl)cc1	-92	2	86*	7	-92*	86*	87*
COc1ccc(OC)c(N(CC(=O)N2CCC(C)CC2)S(=O)(=O)c2ccc(OC)c(OC)c2)c1	-1	nt	-2	3	6	nt	nt
O=C(NN1CCOCC1)c1cc(-c2cccc(Cl)c2)nc2ccccc12	0	nt	2	2	4	nt	nt
Cn1cc(CCCC(=O)NCc2ccc(F)cc2)c2ccccc21	-11	-5	3	1	1	nt	nt
COc1ccc(Cl)cc1Nc1nc(-c2sc(NC(=O)c3ccccc3)nc2C)cs1	9	nt	40*	-11	5	24*	-3
CCOC(=O)c1c(S(=O)(=O)N2CCCC(C(=O)Nc3cccc(C)n3)C2)c(C)n(C)c1C (centres undefined)	10	-6	21*	2	-5	3	-3
CC(=O)Nc1ccc(/C=N/NC(=O)c2cc3ccccc3nc2C)cc1	5	-7	-1	-2	-8	nt	nt
O=C(O)CCNC(=O)/C(=C/c1ccco1)NC(=O)c1ccco1	2	-3	30*	6	-6	2	-2
O=C(O)c1ccc(NS(=O)(=O)c2ccc3c(c2)C(=O)c2ccccc2C3=O)cc1	-8	1	28*	20	-2	2	-7
O=C(Nc1ccc(F)cc1)c1oc2ccccc2c1NC(=O)C1CC1	-2	13	1	-17	-3	nt	nt
O=C(Cc1ccc(Cl)cc1)NC1CCCN(Cc2ccccc2F)C1 (centres undefined)	14	-7	3	-4	1	nt	nt
O=C(N/N=C/C=C/c1ccccc1[N+](=O)[O-])c1ccncc1	-11	3	0	8	-1	nt	nt
O=C(O)c1ccc(N/N=C/c2cn(Cc3ccccc3F)c3ccccc23)cc1	-70	-2	36*	19	-64*	39*	32*
SMILES	HSF1 activator	Hep lipid drop	HSP90 refold inh	HCV NS3 hel inh	HSF1 inhib	HSP90 inh confirm	FLuc counter
C/C(=N\NC(=O)c1ccc(N/N=C(\C)c2ccc(O)cc2)cc1)c1ccc(O)cc1	31	-5	27*	-1	8	4	-17
CCc1nn(C(CC)C(=O)NCc2cccc(OC)c2)c(=O)c2cc3occc3n12 (centres undefined)	7	-31	-4	13	-1	nt	nt
O=C(Nc1ccc(Cl)cc1)Nc1cccc(C(=O)O)c1	-43	9	78*	-17	-40	89*	87*
COc1cc(/C(C)=N/Nc2ccc(C(=O)O)cc2)cc(OC)c1OC	-8	12	25*	4	-10	43*	34*
COc1ccccc1N/C=C/c1onc(C)c1[N+](=O)[O-]	-51	-5	39*	9	-46	78*	71*
CC1CCCCN1C(=O)Cn1cnc2cc([N+](=O)[O-])ccc2c1=O (centres undefined)	0	18	4	10	-1	nt	nt
CCN(CC)C(=O)C(=O)c1cn(CCOc2ccccc2)c2ccccc12	8	7	0	-19	0	nt	nt
Cc1cc(O)c(N)c(C)c1Cl	-19	12	43*	1	6	81*	-4
CC1CN(C(=O)CCC(=O)NC2CCCCC2)c2ccccc2S1 (centres undefined)	1	-1	-7	18	1	nt	nt
Cc1ccc(CN(C(=O)Cc2cccs2)C(C(=O)NC2CCCC2)c2ccncc2)cc1 (centres undefined)	16	-13	-3	2	-1	nt	nt
COc1ccc(OC)c(Nc2nc(-c3sc(NC(=O)c4ccccc4)nc3C)cs2)c1	15	nt	27*	-3	13	19*	-5
N#Cc1cc([N+](=O)[O-])ccc1N1CCN(c2ccccc2O)CC1	10	0	-1	0	7	nt	nt
CCCCSc1nc(SCC(=O)NCc2ccco2)c2c3c(sc2n1)COC(C)(CC)C3 (centres undefined)	10	nt	-1	23	5	nt	nt
Cc1ccc(CN(C(=O)c2csnn2)C(C(=O)NC2CCCC2)c2cccnc2)cc1 (centres undefined)	-4	1	-1	1	-4	nt	nt
CCc1ccc2oc(-c3cccc(N)c3)nc2c1	48	nt	18*	-13	26	60*	58*
Cc1cccc(/C=N/NC(=O)c2ccc3c(c2)OCCO3)c1O	8	-9	32*	-1	11	59*	52*
CCn1c(C)nc2cc(C(=O)NNC(=S)Nc3ccccc3)ccc21	-68	1	34*	0	-67*	32*	27*
O=C(NC1CCCC1)C(c1ccncc1)N(CCCN1CCOCC1)C(=O)c1ccc(-c2ccccc2)[nH]1 (centres undefined)	29	11	-1	-23	22	nt	nt
O=C(c1ccc([N+](=O)[O-])cc1)N1CCN(C(=O)c2ccco2)CC1	-2	1	21*	4	-1	3	-4
O=C(CNS(=O)(=O)c1ccccc1)OCC(=O)c1ccccc1Cl	-4	-8	22*	22	3	-6	-13
C=C(C)Cn1cnc2c(oc3nc4c(cc32)CCCC4)c1=O	44	0	0	4	9	nt	nt
O=C1CC(NS(=O)(=O)c2ccccc2)CN1c1ccc2c(c1)OCCO2 (centres undefined)	-8	nt	nt	nt	-11	nt	nt
C=CCc1ccc(OCc2ccc(C(=O)OC)o2)c(OC)c1	59*	-16	25*	1	39	55*	-23
